Experimental data as given in ChEMBL document CHEMBL4392823, “Potassium channel blocking 1,2-bis(aryl)ethane-1,2-diamines active as antiarrhythmic agents” (Bioorg Med Chem Lett, 2019).

Columns and labels:
[1] = Plasma clearance in dog; type: ADME, Canis lupus familiaris
[2] = Drug excretion in dog urine; type: ADME, Canis lupus familiaris; details: read-out: Drug excretion
[3] = Renal clearance in dog; type: ADME, Canis lupus familiaris; details: in vivo
[4] = biological target: T1, Potassium voltage-gated channel subfamily A member 5 (Homo sapiens, UniProt P22460); assay: Inhibition of recombinant human Kv1.5 expressed in CHO cells by IonWork high-throughput electrophysiology assay; type: cell-based
Summary of the method: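 Kv1.5 current recorded in CHO cells by IonWorks HT automated electrophysiology. IC50 is the average of 2 measurements unless n=1 is noted.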

[5] = biological target: T1, Potassium voltage-gated channel subfamily A member 5; assay: Inhibition of Kv1.5 in human atrial myocytes assessed as blockade of Ikur current; type: cell-based
[6] = tested on: Oryctolagus cuniculus; assay: Antiarrhythmic activity in iv dosed anesthetized rabbit assessed as free compound plasma exposure which prolongs the right atrial effective refractory period by 20 milliseconds measured after 20 mins by electrophysiological analysis; type: functional
Summary of the method: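 Anesthetized rabbits received increasing intravenous infusions of test compound. Right atrial effective refractory period was measured 20 min after each dose. Value is the free plasma exposure giving a 20 ms RAERP prolongation.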

[7] = biological target: Voltage-gated inwardly rectifying potassium channel KCNH2 (Homo sapiens, UniProt Q12809); assay: Inhibition of human ERG
[8] = biological target: Cytochrome P450 3A4 (Homo sapiens, UniProt P08684); assay: Drug metabolism in human hepatocytes assessed as CYP3A4-mediated drug metabolism; type: ADME, cell-based
[9] = Stability in human liver microsomes assessed as formation of iminium ions; type: ADME, Microsome
[10] = biological target: Potassium voltage-gated channel subfamily E member 1 (Homo sapiens, UniProt P15382); assay: Inhibition of IKs (unknown origin)
[11] = biological target: Cytochrome P450 2D6 (Homo sapiens, UniProt P10635); assay: Inhibition of CYP2D6 (unknown origin); type: ADME
[12] = Intrinsic clearance in human liver microsomes; type: ADME, Microsome; details: read-out: CLH
[13] = Lipophilicity, log D of the compound by chromatographic method; type: physicochemical
Summary of the method: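 Lipophilicity (log D) measured by a chromatographic method.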

[14] = Dissociation constant, pKa of the compound; type: physicochemical
[15] = biological target: T2, G protein-activated inward rectifier potassium channel 1 (Homo sapiens, UniProt P48549); assay: Inhibition of Kir3.1 (unknown origin)
T2 sequence (P48549 whole entry): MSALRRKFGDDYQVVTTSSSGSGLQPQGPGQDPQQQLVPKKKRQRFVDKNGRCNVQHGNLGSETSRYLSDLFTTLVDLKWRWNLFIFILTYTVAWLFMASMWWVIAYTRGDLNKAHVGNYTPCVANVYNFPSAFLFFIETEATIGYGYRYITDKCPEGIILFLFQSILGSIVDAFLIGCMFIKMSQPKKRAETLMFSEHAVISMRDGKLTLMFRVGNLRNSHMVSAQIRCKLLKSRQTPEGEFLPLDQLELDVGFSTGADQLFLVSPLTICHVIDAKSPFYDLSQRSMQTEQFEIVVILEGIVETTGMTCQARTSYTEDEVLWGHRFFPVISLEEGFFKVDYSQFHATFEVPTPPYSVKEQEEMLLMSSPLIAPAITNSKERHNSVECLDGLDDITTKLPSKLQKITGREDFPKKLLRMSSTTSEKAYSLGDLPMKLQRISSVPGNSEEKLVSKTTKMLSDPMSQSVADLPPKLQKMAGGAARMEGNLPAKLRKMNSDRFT

[16] = species on record: Canis familiaris; assay: Antiarrhythmic activity in rapid atrial pacing dog model of atrial fibrillation assessed as unbound plasma concentration required to convert atrial fibrillation to sinus rhythm; type: functional, Canis lupus familiaris
Summary of the method: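 Rapid atrial pacing dog model of AF (n=12). Read-out was conversion of AF to sinus rhythm, with the unbound plasma concentration at conversion reported as mean ± spread.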

[17] = biological target: T3, A-type voltage-gated potassium channel KCND3 (Homo sapiens, UniProt Q9UK17); assay: Inhibition of Kv4.3 (unknown origin)
T3 sequence (Q9UK17 whole entry): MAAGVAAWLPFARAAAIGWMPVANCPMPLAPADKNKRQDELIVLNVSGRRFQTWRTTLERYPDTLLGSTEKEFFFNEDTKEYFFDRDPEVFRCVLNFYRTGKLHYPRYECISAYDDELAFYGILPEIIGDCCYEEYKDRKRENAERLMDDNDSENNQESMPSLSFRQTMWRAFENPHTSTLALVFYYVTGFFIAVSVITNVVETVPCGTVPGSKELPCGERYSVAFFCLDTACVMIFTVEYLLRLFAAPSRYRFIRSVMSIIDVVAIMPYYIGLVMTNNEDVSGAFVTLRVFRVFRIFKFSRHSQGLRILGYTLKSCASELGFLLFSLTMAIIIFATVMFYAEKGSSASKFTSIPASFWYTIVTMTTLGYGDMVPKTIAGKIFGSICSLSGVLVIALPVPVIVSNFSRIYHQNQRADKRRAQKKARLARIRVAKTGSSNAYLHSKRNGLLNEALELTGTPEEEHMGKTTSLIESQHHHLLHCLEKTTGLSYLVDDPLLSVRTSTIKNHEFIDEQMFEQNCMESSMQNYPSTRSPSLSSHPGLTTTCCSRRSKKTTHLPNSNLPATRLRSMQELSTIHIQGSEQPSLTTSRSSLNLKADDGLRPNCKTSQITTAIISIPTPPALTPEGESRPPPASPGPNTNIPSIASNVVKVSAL

[18] = biological target: T4, Glutamate [NMDA] receptor (Homo sapiens) (UniProt Q05586+Q12879+Q13224+O15399+O60391+Q14957+Q8TCU5); assay: Inhibition of NMDA receptor glycine binding site (unknown origin) at 10 uM relative to control; type: protein-complex assay
[19] = biological target: hERG (KCNH2) (Homo sapiens, UniProt Q12809); assay: Inhibition of human ERG at 33 uM relative to control
[20] = Free drug level in rat brain at 2 umol/kg/hr administered for 4 hrs; type: ADME, tissue-based; details: in vivo
Summary of the method: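 Rats received a continuous intravenous infusion at 2 μmol/kg/h for 4 h. Total brain and plasma concentrations were measured at steady state. Free levels were calculated from measured unbound fractions in brain and plasma, and free brain exposure was expressed relative to free plasma exposure.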

[21] = biological target: Sodium channel protein type 5 subunit alpha (Homo sapiens, UniProt Q14524); assay: Inhibition of Nav1.5 (unknown origin)
[22] = biological target: T5, G protein-activated inward rectifier potassium channel 4 (Homo sapiens, UniProt P48544); assay: Inhibition of Kir3.4 (unknown origin)
T5 sequence (P48544 whole entry): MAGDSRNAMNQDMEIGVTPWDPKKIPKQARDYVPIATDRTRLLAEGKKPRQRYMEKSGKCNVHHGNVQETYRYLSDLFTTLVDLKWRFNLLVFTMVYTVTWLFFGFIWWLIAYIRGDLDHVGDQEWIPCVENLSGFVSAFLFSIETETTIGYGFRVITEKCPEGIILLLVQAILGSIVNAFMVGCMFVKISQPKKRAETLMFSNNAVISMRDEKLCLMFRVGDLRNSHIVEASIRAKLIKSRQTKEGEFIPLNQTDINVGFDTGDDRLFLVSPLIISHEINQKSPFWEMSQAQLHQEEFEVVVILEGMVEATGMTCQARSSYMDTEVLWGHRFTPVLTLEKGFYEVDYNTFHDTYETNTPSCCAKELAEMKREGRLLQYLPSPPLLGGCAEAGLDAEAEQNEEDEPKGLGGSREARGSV

[23] = biological target: T4, Glutamate [NMDA] receptor (Homo sapiens); assay: Inhibition of NMDA receptor phencyclidine binding site (unknown origin) at 10 uM relative to control; type: protein-complex assay
[24] = biological target: Voltage-dependent L-type calcium channel subunit alpha-1C (Homo sapiens, UniProt Q13936); assay: Inhibition of CaV1.2 (unknown origin)
[25] = Cardiotoxicity in dog assessed as blockade of sodium channel by measuring changes in ECG at higher dose; type: toxicity, Canis lupus familiaris; details: in vivo

Chain of Cytochrome P450 2D6 (P10635 whole entry): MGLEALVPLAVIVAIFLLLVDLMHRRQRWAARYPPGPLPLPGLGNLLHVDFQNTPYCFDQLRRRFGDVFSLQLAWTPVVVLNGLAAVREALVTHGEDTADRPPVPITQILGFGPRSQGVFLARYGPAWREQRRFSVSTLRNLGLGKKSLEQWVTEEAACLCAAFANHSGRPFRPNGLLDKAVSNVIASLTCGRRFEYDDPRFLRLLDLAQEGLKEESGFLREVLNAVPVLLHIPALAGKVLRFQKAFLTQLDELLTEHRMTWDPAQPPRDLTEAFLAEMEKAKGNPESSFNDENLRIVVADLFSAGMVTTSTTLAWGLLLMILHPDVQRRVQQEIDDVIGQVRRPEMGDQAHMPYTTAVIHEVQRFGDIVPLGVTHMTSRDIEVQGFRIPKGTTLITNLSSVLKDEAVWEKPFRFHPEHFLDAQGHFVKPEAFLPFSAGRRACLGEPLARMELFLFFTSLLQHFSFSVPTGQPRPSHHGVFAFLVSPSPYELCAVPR
T1 sequence (P22460 whole entry): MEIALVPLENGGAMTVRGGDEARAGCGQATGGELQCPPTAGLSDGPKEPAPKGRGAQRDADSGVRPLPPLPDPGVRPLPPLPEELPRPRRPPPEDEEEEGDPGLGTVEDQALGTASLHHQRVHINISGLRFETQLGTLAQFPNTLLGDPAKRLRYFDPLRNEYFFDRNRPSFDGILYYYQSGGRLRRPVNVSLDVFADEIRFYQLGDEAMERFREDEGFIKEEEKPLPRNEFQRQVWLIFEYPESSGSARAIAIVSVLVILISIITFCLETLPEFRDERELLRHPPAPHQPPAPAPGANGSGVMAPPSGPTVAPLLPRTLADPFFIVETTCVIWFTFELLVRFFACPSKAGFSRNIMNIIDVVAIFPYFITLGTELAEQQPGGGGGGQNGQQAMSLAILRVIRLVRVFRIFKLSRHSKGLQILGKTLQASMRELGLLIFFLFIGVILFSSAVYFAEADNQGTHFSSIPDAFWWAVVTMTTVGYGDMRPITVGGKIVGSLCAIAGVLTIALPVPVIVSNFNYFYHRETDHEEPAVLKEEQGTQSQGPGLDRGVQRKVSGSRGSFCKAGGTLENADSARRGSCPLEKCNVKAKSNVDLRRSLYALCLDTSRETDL
Chain of Cytochrome P450 3A4 (P08684 whole entry): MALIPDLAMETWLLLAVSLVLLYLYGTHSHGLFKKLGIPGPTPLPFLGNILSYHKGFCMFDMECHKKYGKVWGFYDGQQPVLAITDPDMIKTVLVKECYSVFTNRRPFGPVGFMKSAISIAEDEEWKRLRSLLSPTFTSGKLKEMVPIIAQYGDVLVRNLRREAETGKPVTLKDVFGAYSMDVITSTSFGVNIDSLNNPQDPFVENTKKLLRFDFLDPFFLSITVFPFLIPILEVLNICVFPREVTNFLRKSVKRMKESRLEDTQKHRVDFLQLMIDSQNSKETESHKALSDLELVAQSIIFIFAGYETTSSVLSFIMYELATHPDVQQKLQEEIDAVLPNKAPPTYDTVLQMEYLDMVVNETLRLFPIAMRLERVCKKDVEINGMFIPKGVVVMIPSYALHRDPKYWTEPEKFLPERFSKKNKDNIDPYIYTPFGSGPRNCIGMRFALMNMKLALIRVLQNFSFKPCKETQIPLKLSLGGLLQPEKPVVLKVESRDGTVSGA
Chain of Voltage-gated inwardly rectifying potassium channel KCNH2 (Q12809 whole entry): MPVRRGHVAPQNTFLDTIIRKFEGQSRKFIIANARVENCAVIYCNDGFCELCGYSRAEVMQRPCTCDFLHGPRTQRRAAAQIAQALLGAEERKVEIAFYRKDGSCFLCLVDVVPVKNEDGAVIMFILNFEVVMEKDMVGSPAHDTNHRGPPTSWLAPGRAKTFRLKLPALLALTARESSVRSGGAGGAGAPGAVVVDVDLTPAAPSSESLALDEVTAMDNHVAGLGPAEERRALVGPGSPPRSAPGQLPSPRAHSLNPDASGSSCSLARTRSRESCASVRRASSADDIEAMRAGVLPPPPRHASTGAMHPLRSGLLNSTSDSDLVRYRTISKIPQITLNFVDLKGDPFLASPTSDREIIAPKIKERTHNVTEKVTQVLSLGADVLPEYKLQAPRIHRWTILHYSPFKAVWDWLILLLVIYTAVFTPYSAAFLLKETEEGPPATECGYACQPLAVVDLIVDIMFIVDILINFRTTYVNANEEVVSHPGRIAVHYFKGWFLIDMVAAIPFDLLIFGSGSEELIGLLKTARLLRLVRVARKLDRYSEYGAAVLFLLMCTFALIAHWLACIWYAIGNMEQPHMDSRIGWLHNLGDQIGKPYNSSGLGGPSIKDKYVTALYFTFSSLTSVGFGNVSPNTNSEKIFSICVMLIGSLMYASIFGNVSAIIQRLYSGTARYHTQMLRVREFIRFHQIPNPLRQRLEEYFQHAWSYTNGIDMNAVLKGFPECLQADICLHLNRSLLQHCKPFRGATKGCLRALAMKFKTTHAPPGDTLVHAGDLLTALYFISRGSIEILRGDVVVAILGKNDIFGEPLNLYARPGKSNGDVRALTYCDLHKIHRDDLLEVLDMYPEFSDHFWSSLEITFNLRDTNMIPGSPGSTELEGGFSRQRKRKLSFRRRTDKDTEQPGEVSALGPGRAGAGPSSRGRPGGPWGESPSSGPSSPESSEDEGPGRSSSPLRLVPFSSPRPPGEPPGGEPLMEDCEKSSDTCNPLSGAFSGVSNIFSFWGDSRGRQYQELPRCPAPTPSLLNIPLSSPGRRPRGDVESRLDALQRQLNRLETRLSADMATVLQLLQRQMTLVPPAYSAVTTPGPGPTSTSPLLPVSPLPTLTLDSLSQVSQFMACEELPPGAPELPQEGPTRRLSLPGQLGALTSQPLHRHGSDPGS
Chain of hERG (KCNH2) (Q12809 whole entry): as above

Row | Structure (SMILES) | clearance [1] | dose excreted [2] | CL renal [3] | IC50 [4] | Drug metabolism [8] | IC50 [10] | microsomal CLint [12] | chromatographic logD [13] | other results
1 | CCCN(CC)[C@H](c1ccccn1)[C@@H](c1ccccn1)N(CCOC)C[C@H](C)CO | 25 mL/min/kg | 11% | 2.7 mL/min/kg | 10 µM | – | – | – | – | –
2 | COCCN(C[C@H](C)O)[C@H](c1ccccn1)[C@@H](c1ccccn1)N1C2CCC1CC(OC)C2 (stereo not given in full) | 25 mL/min/kg | 28% | 7.1 mL/min/kg | 5.6 µM | – | – | – | – | –
3 | CCCN(CC)[C@@H](c1ccccn1)[C@H](c1cccc(C#N)c1)N(CCOC)C[C@@H](C)CO | 37 mL/min/kg | 4.7% | 1.8 mL/min/kg | 7.3 µM | – | – | – | – | IC50 [5]: 0.26 µM
4 | CCCN(CCC)[C@H](c1ccccn1)[C@@H](c1ccccn1)N(CCOC)C[C@H](C)O | 21 mL/min/kg | 11% | 2.5 mL/min/kg | 2.7 µM | – | – | – | – | Cp(f) [6]: 0.22 µM
5 | CCCN(CC)[C@H](c1ccccn1)[C@@H](c1ccccn1)N(CC)CCC | 16 mL/min/kg | 6.9% | 0.7 mL/min/kg | 3.2 µM | Metabolite_Detected | 60 µM | 23 µL/min/mg | 3.3 | IC50 [7]: > 33 µM; Stability [9]: Stable; IC50 [11]: 5.4 µM
6 | c1ccc([C@@H]([C@H](c2ccccn2)N2CCCCC2)N2CCCCC2)nc1 | – | – | – | 4.8 µM | Metabolite_Detected | – | < 5 µL/min/mg | 2.2 | pKa [14]: 10.4
7 | CCCN(CCC)[C@H](c1ccccn1)[C@@H](c1ccccn1)N(CCC)C[C@H](O)CO | 6.1 mL/min/kg | 5.1% | 0.19 mL/min/kg | 1.7 µM | – | > 33 µM | – | – | IC50 [15]: 4.1 µM; Cp(f) [16]: 0.48 µM; IC50 [17]: 11 µM; IC50 [5]: 0.06 µM; IC50 [7]: > 33 µM; inhibition [18]: 13%; inhibition at 33 µM [19]: 37%; Drug uptake(free) [20]: 4%; IC50 [21]: 19 µM; IC50 [22]: 4.1 µM; inhibition [23]: 14%; IC50 [24]: > 33 µM; Cp(f) [6]: 0.15 µM
8 | CCCN(CCC)[C@H](c1ccccn1)[C@@H](c1ccccn1)N(C[C@@H](C)O)C[C@@H](C)O | 16 mL/min/kg | 19% | 5.5 mL/min/kg | 2.1 µM | – | – | – | – | Cp(f) [6]: 0.29 µM
9 | CCCN(CC)[C@H](c1ccccn1)[C@@H](c1cccc(C#N)c1)N(CCOC)C[C@H](C)CO | 44 mL/min/kg | 4.4% | 2.1 mL/min/kg | 4.8 µM | – | – | – | – | IC50 [5]: 0.39 µM
10 | c1ccc([C@H]([C@@H](c2ccccc2)N2CCCCC2)N2CCCCC2)cc1 | – | – | – | 0.41 µM | Metabolite_Detected | 1.4 µM | 14 µL/min/mg | 4 | IC50 [7]: > 33 µM; Stability [9]: Unstable; IC50 [11]: 0.13 µM
11 | CCCN(C[C@H](C)O)[C@H](c1ccccn1)[C@@H](c1ccccn1)N1C2CCCC1CC2 | 3 mL/min/kg | 12% | 0.3 mL/min/kg | 3.4 µM | – | – | – | – | Activity [25]: Toxic; Cp(f) [6]: 0.057 µM
12 | c1ccc([C@H]([C@@H](c2ccccn2)N2CCCCC2)N2CCCCC2)nc1 | – | – | – | 2.2 µM | Metabolite_Detected | 17 µM | < 5 µL/min/mg | 2.2 | IC50 [7]: > 33 µM; IC50 [11]: > 20 µM; pKa [14]: 10.4
13 | c1ccc([C@H]([C@H](c2ccccn2)N2CCCCC2)N2CCCCC2)nc1 | – | – | – | 1.4 µM | Metabolite_Detected | – | 412 µL/min/mg | 4.6 | pKa [14]: 8.7
14 | CCCN(CCC)[C@H](c1ccccn1)[C@@H](c1ccccn1)N(CCC)CCC | – | – | – | 0.22 µM | Metabolite_Detected | > 33 µM | 58 µL/min/mg | 4.6 | IC50 [11]: > 20 µM
